Data as given in PMC5488297 (Chemistry (Weinheim an Der Bergstrasse, Germany), 2017).
Values belong to the molecule of their own block, whether it stands above or below them.

Legend:
[1] = system: U87 (αVβ3+) and U87 β3‐KO (αVβ3−) cells; assay: Targeting index / selectivity between U87 β3‐KO and U87 cells; format: cell-based, human; details: for Targeting index (TI): [IC50(αVβ3−)/IC50(αVβ3+)]conjugate/[IC50(αVβ3−)/IC50(αVβ3+)]paclitaxel
In short: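 The targeting index uses IC50s from the 144 h CellTiter-Glo ATP viability assay on the isogenic U87 and U87 β3-KO (CRISPR-Cas9 β3 deletion) pair. The ratio IC50(β3-KO)/IC50(U87) for the conjugate is divided by the same ratio for free paclitaxel tested in parallel under identical conditions.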

[2] = system: U87 β3‐KO (αVβ3−) cells; assay: Anti‐proliferative activity, CellTiter-Glo ATP cell viability, U87 β3‐KO; format: cell-based; details: Homo sapiens, 144 h
In short: (§1)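 U87 human glioblastoma cells were used alongside an isogenic U87 clone with the β3 integrin subunit gene deleted by CRISPR-Cas9. Absence of αVβ3 was confirmed by flow cytometry using anti-αVβ3 antibody LM609 plus a fluorescent secondary antibody. Cells were exposed to increasing concentrations of test compound for 144 h, with free paclitaxel run in parallel. Viability was read as cellular ATP by CellTiter-Glo. IC50 was taken as the concentration giving 50 % inhibition of viability.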

[3] = system: U87 (αVβ3+) human glioblastoma cells; assay: Anti‐proliferative activity, CellTiter-Glo ATP cell viability, U87; format: cell-based; details: 144 h
In short: as §1

[4] = target: purified αVβ3 receptor (Homo sapiens, UniProt P05106+P06756); assay: Inhibition of biotinylated vitronectin binding to purified αVβ3 receptor
purified αVβ3 receptor, sequence (P06756 891-1048): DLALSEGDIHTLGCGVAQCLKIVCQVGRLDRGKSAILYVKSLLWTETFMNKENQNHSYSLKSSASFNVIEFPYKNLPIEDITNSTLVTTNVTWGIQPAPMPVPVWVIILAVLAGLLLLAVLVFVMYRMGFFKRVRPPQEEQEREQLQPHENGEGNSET
purified αVβ3 receptor, sequence (P06756 31-889): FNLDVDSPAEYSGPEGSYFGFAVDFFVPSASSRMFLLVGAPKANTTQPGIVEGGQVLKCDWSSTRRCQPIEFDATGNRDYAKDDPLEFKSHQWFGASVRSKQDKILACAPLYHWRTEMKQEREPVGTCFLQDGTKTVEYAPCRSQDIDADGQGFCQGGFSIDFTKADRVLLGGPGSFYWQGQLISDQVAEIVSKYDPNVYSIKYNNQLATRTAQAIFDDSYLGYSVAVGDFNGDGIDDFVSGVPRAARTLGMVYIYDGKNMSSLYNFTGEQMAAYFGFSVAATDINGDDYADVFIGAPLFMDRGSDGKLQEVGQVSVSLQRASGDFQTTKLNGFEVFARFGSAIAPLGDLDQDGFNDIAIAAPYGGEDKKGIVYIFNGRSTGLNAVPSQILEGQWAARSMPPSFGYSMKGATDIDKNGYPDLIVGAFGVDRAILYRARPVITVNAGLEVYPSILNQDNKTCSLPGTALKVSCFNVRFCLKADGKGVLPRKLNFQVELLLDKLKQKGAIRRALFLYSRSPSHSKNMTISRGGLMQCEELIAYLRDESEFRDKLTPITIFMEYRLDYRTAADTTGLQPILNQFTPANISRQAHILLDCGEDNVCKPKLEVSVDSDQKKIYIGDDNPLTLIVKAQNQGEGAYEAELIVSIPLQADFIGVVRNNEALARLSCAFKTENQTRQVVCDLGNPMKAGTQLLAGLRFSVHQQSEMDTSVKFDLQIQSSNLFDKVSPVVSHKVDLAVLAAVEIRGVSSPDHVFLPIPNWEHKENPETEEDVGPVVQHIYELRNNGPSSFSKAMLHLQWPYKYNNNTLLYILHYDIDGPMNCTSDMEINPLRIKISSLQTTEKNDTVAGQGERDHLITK
purified αVβ3 receptor, sequence (P05106 27-788): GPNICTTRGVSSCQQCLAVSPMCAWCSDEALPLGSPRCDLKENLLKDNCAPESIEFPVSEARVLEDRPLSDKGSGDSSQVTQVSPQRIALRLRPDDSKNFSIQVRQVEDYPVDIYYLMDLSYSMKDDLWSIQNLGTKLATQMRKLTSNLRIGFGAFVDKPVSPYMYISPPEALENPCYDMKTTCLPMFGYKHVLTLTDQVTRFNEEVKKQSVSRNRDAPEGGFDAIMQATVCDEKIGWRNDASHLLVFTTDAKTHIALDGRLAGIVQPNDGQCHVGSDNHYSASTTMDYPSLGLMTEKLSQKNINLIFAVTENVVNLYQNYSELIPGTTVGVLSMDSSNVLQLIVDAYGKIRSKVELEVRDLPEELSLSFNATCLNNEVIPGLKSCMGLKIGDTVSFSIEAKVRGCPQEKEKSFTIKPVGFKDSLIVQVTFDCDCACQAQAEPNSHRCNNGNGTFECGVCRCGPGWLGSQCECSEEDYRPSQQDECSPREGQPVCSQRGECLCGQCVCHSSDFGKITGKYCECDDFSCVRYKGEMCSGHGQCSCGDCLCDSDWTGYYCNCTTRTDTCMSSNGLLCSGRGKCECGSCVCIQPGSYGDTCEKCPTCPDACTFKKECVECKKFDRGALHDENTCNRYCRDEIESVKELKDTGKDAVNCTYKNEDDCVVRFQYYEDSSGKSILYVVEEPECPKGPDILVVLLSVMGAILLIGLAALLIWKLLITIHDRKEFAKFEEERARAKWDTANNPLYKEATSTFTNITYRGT

[5] = system: FAK/Akt integrin‐activated transduction pathway; details: cited from earlier work
[6] = system: integrin‐mediated cell infiltration processes; details: cited from earlier work

IC50 [2]: 0.28 nM
IC50 [3]: 0.64 nM
Molecule: CC(=O)O[C@H]1C(=O)[C@@]2(C)[C@H]([C@H](OC(=O)c3ccccc3)[C@]3(O)C[C@H](OC(=O)[C@H](O)[C@@H](NC(=O)c4ccccc4)c4ccccc4)C(C)=C1C3(C)C)[C@]1(OC(C)=O)CO[C@@H]1C[C@@H]2O [Paclitaxel]
times more effective on U87 β3‐KO cells (than on U87) ([1]; 144 h): 2.3 times
Targeting index (TI) ([1]; 144 h): 1

Molecule: CC(=O)O[C@H]1C(=O)[C@@]2(C)[C@H]([C@H](OC(=O)c3ccccc3)[C@]3(O)C[C@H](OC(=O)[C@H](OC(=O)N(C)CCN(C)C(=O)OCc4ccc(NC(=O)[C@H](C)NC(=O)[C@@H](NC(=O)CCCC(=O)NCc5ccc(CN6C(=O)[C@H]7CC(=O)N[C@H](C(=O)O)CC(=O)NCC(=O)N[C@@H](CCCNC(=N)N)C(=O)NC[C@H]6C(=O)N7)cc5)C(C)C)cc4)[C@@H](NC(=O)c4ccccc4)c4ccccc4)C(C)=C1C3(C)C)[C@]1(OC(C)=O)CO[C@@H]1C[C@@H]2O [compound 2, cyclo[DKP‐isoDGR]‐Val‐Ala‐PTX]
Targeting index (TI) ([1]; 144 h): 9.9
targeting ability (in words) ([1]; two isogenic cancer cell lines expressing integrin αVβ3 at different levels): notable targeting ability
IC50 [4]: 11 ± 0.2 nM
affinity for the purified integrin αVβ3 receptor (in words) [4]: low nanomolar affinity

Molecule: CC(=O)O[C@H]1C(=O)[C@@]2(C)[C@H]([C@H](OC(=O)c3ccccc3)[C@]3(O)C[C@H](OC(=O)[C@H](OC(=O)N(C)CCN(C)C(=O)OCc4ccc(NC(=O)[C@H](C)NC(=O)[C@@H](NC(=O)CCCC(=O)NCc5ccc(CN6C(=O)[C@H]7CC(=O)N[C@@H](CCCNC(=N)N)C(=O)NCC(=O)N[C@@H](CC(=O)O)C(=O)NC[C@H]6C(=O)N7)cc5)C(C)C)cc4)[C@@H](NC(=O)c4ccccc4)c4ccccc4)C(C)=C1C3(C)C)[C@]1(OC(C)=O)CO[C@@H]1C[C@@H]2O [compound 4, cyclo[DKP‐RGD]‐Val‐Ala‐PTX]
Targeting index (TI) ([1]; 144 h): 2.4
IC50 [4]: 13.3 ± 3.6 nM

Molecule: cyclo[DKP‐isoDGR] [compound 1]
effect on FAK/Akt integrin‐activated transduction pathway [5]: inhibitory effects
effect on integrin‐mediated cell infiltration processes [6]: inhibitory effects
